Data: ChEMBL document CHEMBL1949545, “Synthesis and evaluation of malonate-based inhibitors of phosphosugar-metabolizing enzymes: class II fructose-1,6-bis-phosphate aldolases, type I phosphomannose isomerase, and phosphoglucose isomerase” (Bioorg Med Chem, 2012)
The source made the active and inactive calls. The calls are words filed in the database; no cut-off is given here.

How the values were obtained:
[1] = Inhibition of Escherichia coli PMI
[2] = Inhibition of yeast PGI; parameters: species or system Saccharomyces cerevisiae
[3] = Inhibition of Yersinia pestis FBA-2
[4] = Inhibition of Candida albicans FBA-2
[5] = Inhibition of Mycobacterium tuberculosis FBA-2
[6] = Inhibition of Helicobacter pylori FBA-2
[7] = target: T1, Fructose-bisphosphate aldolase A (Oryctolagus cuniculus, UniProt P00883); assay: Inhibition of rabbit muscle FBA-1
T1 sequence (P00883 whole entry): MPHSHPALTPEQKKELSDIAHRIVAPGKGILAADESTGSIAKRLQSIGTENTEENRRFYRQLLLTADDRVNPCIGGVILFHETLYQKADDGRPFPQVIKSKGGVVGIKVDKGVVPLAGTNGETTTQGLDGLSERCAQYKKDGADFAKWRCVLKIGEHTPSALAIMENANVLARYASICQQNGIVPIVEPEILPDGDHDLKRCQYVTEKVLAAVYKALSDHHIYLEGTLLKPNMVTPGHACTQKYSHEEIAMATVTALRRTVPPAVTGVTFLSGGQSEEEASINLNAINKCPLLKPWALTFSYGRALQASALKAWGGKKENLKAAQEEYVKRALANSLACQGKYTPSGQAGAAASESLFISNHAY

Candida albicans = assay: Antimicrobial activity against Candida albicans at 1 mM; type: functional, organism-based
How it was run: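 Growth inhibition was tested in cultivated microbial cultures at concentrations up to 1 mM.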

[8] = test system: Mycobacterium tuberculosis; assay: Antimicrobial activity against Mycobacterium tuberculosis at 1 mM; type: functional, organism-based
Yersinia pestis = assay: Antimicrobial activity against Yersinia pestis at 1 mM; type: functional, organism-based

**Q.** What does the source list for `NO.O=C(O)C(C[C@@H](O)[C@@H](O)[C@H](O)C(=O)NO)C(=O)O`?
**A.** Ki [1]: 162 µM; IC50 [2]: 2290 µM

**Q.** With `O=C(CO)N(O)CCCCOP(=O)(O)O` as the compound, how does the Ki [3] read?
**A.** The Ki was 0.08 µM.

**Q.** And the Ki [4]?
**A.** Its Ki is 0.76 µM.

**Q.** And the Ki [5]?
**A.** Its Ki is 0.175 µM.

**Q.** And the Ki [6]?
**A.** The Ki was 1.2 µM.

**Q.** What about the Ki [7] of the same compound?
**A.** The Ki was over 1000 µM.

**Q.** What does the source list for `O=C(NO)[C@@H](O)[C@H](O)[C@H](O)CO`?
**A.** IC50 [1]: 10000 µM; IC50 [2]: 5540 µM

**Q.** For `O=C(NO)[C@@H](O)[C@H](O)[C@H](O)COP(=O)(O)O`, which Ki [1] is on record?
**A.** Its Ki is 0.08 µM.

**Q.** And the Ki [2]?
**A.** The Ki was 0.23 µM.

**Q.** What does the source list for `O=C(O)C(CC(=O)N(O)CCCCOP(=O)(O)O)C(=O)O`?
**A.** Activity (Candida albicans): inactive; Ki [3]: 1500 µM; Activity [8]: inactive; Ki [4]: 2300 µM; Activity (Yersinia pestis): inactive; Ki [5]: 500 µM; Ki [6]: 250 µM; Ki [7]: 500 µM

**Q.** Which Activity (Candida albicans) does the source give for `O=C(O)C(CCCCN(O)C(=O)COP(=O)(O)O)C(=O)O` here?
**A.** Its Activity is “inactive”.

**Q.** And the Ki [3]?
**A.** The Ki was 0.008 µM.

**Q.** What about the Activity [8] of the same compound?
**A.** The Activity was “inactive”.

**Q.** And the Ki [4]?
**A.** The Ki was 0.05 µM.

**Q.** And the Activity (Yersinia pestis)?
**A.** Its Activity is “inactive”.

**Q.** And the Ki [5]?
**A.** Its Ki is 0.004 µM.

**Q.** What about the Ki [6] of the same compound?
**A.** Its Ki is 0.04 µM.

**Q.** And the Ki [7]?
**A.** Its Ki is 257 µM.

**Q.** What does the source list for `O=C(COP(=O)(O)O)N(O)CCCCOP(=O)(O)O`?
**A.** Activity (Candida albicans): inactive; Activity [8]: inactive; Activity (Yersinia pestis): inactive
